“And” between values parts separate entries of the source, which are not always exact repeats. Identical values can stand only once.
How the values were obtained:
[1] = target: Urokinase-type plasminogen activator (Homo sapiens, UniProt P00749); experiment: Inhibition of human u-PA
[2] = target: Cytochrome P450 1A2 (Homo sapiens, UniProt P05177); experiment: Inhibition of CYP1A2; assay type: ADME
[3] = target: T1, Voltage-gated L-type calcium channel (Rattus norvegicus, UniProt P22002+Q02485+P27732); experiment: Inhibition of rat L type calcium channel at DHP site at 10 uM
[4] = Half life in dog at 2 mg/kg, iv; assay type: ADME, organism-based, Canis lupus familiaris; parameters: dose 2 mg/kg, route intravenous; settings: in vivo
How it was run: (§1)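 Fasted animals, n = 3 per species (rat, dog, monkey). Compound was dosed iv or po in a vehicle of 10 mg/mL in PEG400/water (1:1, v/v). Parameters reported were CLtotal, Vdss, t1/2, MRT, Cmax, Tmax and oral bioavailability.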

[5] = target: T2, Cytochrome P450 2C19 (Homo sapiens, UniProt P33261); experiment: Inhibition of CYP2C19 by HHA assay; assay type: ADME
[6] = Cmax in monkey at 10 mg/kg, po; assay type: ADME, organism-based, Macaca mulatta; parameters: dose 10 mg/kg, route oral; settings: rhesus monkey, in vivo; how it was run: as §1
[7] = target: T1, Voltage-gated L-type calcium channel; experiment: Inhibition of rat L type calcium channel at verapamil site at 10 uM
[8] = Oral bioavailability in dog at 2 mg/kg; assay type: ADME, organism-based, Canis lupus familiaris; settings: in vivo
How it was run: (§2)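 Pharmacokinetics in fasted rat, dog and monkey, n = 3 per species. The compound was dosed at 10 mg/mL in PEG400/water (1:1, v/v). Doses were 10 mg/kg iv and po in rat, 2 mg/kg iv and po in dog, and 10 mg/kg iv and po in monkey. Clearance, Vdss, MRT and Tmax were derived from plasma profiles; oral bioavailability came from the po and iv data.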

[9] = Oral bioavailability in rat at 10 mg/kg; assay type: ADME, organism-based; settings: in vivo; how it was run: as §2
[10] = Tmax in monkey at 10 mg/kg, po; assay type: ADME, organism-based, Macaca mulatta; parameters: dose 10 mg/kg, route oral; settings: rhesus monkey, in vivo; how it was run: as §2
[11] = target: Plasminogen (Homo sapiens, UniProt P00747); experiment: Inhibition of human plasmin
[12] = target: Prothrombin (Homo sapiens, UniProt P00734); experiment: Inhibition of human Thrombin
[13] = Volume of distribution in steady state in rat at 10 mg/kg, iv; assay type: ADME, organism-based; parameters: dose 10 mg/kg, route intravenous; settings: in vivo, read-out: Vdss; how it was run: as §2
[14] = target: Voltage-gated inwardly rectifying potassium channel KCNH2 (Homo sapiens, UniProt Q12809); experiment: Inhibition of human ERG
[15] = target: T3, Cytochrome P450 2C9 (Homo sapiens, UniProt P11712); experiment: Inhibition of CYP2C9; assay type: ADME
[16] = target: Amine oxidase [flavin-containing] A (Rattus norvegicus, UniProt P21396); experiment: Inhibition of rat MAO-A at 10 uM
[17] = target: Nuclear receptor subfamily 1 group I member 2 (Homo sapiens, UniProt O75469); experiment: Inhibition of PXR
[18] = target: T4, Cytochrome P450 3A4 (Homo sapiens, UniProt P08684); experiment: Inhibition of CYP3A4 by HHA assay; assay type: ADME
[19] = target: Amine oxidase [flavin-containing] B (Rattus norvegicus, UniProt P19643); experiment: Inhibition of rat MAO-B at 10 uM
[20] = Oral bioavailability in monkey at 10 mg/kg; assay type: ADME, organism-based, Macaca mulatta; settings: rhesus monkey, in vivo; how it was run: as §2
[21] = Volume of distribution in steady state in monkey at 10 mg/kg, iv; assay type: ADME, organism-based, Macaca mulatta; parameters: dose 10 mg/kg, route intravenous; settings: rhesus monkey, in vivo, read-out: Vdss; how it was run: as §2
[22] = target: Tissue-type plasminogen activator (Homo sapiens, UniProt P00750); experiment: Inhibition of human t-PA
[23] = target: T4, Cytochrome P450 3A4; experiment: Inhibition of CYP3A4 using BZR as substrate; assay type: ADME
[24] = […] residence time in dog at 2 mg/kg, iv; assay type: ADME, organism-based, Canis lupus familiaris; parameters: dose 2 mg/kg, route intravenous; settings: in vivo; how it was run: as §2
[25] = target: T2, Cytochrome P450 2C19; experiment: Inhibition of CYP2C19; assay type: ADME
[26] = Cmax in dog at 2 mg/kg, po; assay type: ADME, organism-based, Canis lupus familiaris; parameters: dose 2 mg/kg, route oral; settings: in vivo; how it was run: as §1
[27] = Volume of distribution in steady state in dog at 2 mg/kg, iv; assay type: ADME, organism-based, Canis lupus familiaris; parameters: dose 2 mg/kg, route intravenous; settings: in vivo, read-out: Vdss; how it was run: as §2
[28] = […] residence time in monkey at 10 mg/kg, iv; assay type: ADME, organism-based, Macaca mulatta; parameters: dose 10 mg/kg, route intravenous; settings: rhesus monkey, in vivo; how it was run: as §2
[29] = Total clearance in monkey at 10 mg/kg, iv; assay type: ADME, organism-based, Macaca mulatta; parameters: dose 10 mg/kg, route intravenous; settings: rhesus monkey, in vivo; how it was run: as §2
[30] = Cmax in rat at 10 mg/kg, po; assay type: ADME, organism-based; parameters: dose 10 mg/kg, route oral; settings: in vivo; how it was run: as §1
[31] = Plasma protein binding in Sprague-Dawley rat plasma at 30 mg/kg, id; assay type: ADME, organism-based; parameters: dose 30 mg/kg, route intraduodenal; settings: read-out: PPB (converted)
[32] = Total clearance in dog at 2 mg/kg, iv; assay type: ADME, organism-based, Canis lupus familiaris; parameters: dose 2 mg/kg, route intravenous; settings: in vivo; how it was run: as §2
[33] = Half life in rat at 10 mg/kg, iv; assay type: ADME, organism-based; parameters: dose 10 mg/kg, route intravenous; settings: in vivo; how it was run: as §1
[34] = target: T5, Cytochrome P450 2D6 (Homo sapiens, UniProt P10635); experiment: Inhibition of CYP2D6; assay type: ADME
[35] = target: T5, Cytochrome P450 2D6; experiment: Inhibition of CYP2D6 by HHA assay; assay type: ADME
[36] = […] residence time in rat at 10 mg/kg, iv; assay type: ADME, organism-based; parameters: dose 10 mg/kg, route intravenous; settings: in vivo; how it was run: as §2
[37] = target: T3, Cytochrome P450 2C9; experiment: Inhibition of CYP2C9 by HHA assay; assay type: ADME
[38] = target: T4, Cytochrome P450 3A4; experiment: Inhibition of CYP3A4 using BFC as a substrate; assay type: ADME
[39] = Total clearance in rat at 10 mg/kg, iv; assay type: ADME, organism-based; parameters: dose 10 mg/kg, route intravenous; settings: in vivo; how it was run: as §2
[40] = Tmax in dog at 2 mg/kg, po; assay type: ADME, organism-based, Canis lupus familiaris; parameters: dose 2 mg/kg, route oral; settings: in vivo; how it was run: as §2
[41] = target: Vitamin K-dependent protein C (Homo sapiens, UniProt P04070); experiment: Inhibition of human Activated protein C
[42] = Half life in monkey at 10 mg/kg, iv; assay type: ADME, organism-based, Macaca mulatta; parameters: dose 10 mg/kg, route intravenous; settings: rhesus monkey, in vivo; how it was run: as §1
[43] = Tmax in rat at 10 mg/kg, po; assay type: ADME, organism-based; parameters: dose 10 mg/kg, route oral; settings: in vivo; how it was run: as §2

T3 sequence (P11712 whole entry): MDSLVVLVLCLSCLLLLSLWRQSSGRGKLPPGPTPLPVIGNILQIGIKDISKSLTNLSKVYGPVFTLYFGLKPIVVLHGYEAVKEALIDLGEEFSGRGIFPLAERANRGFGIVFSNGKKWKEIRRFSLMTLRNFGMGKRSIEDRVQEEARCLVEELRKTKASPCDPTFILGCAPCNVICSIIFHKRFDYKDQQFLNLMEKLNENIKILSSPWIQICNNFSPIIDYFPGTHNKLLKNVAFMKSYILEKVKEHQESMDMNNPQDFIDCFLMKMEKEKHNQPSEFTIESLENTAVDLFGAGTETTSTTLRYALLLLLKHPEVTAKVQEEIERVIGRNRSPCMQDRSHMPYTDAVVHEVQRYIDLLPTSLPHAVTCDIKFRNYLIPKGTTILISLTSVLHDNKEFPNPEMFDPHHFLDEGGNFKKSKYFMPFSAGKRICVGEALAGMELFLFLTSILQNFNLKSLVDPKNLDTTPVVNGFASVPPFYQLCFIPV
T4 sequence (P08684 whole entry): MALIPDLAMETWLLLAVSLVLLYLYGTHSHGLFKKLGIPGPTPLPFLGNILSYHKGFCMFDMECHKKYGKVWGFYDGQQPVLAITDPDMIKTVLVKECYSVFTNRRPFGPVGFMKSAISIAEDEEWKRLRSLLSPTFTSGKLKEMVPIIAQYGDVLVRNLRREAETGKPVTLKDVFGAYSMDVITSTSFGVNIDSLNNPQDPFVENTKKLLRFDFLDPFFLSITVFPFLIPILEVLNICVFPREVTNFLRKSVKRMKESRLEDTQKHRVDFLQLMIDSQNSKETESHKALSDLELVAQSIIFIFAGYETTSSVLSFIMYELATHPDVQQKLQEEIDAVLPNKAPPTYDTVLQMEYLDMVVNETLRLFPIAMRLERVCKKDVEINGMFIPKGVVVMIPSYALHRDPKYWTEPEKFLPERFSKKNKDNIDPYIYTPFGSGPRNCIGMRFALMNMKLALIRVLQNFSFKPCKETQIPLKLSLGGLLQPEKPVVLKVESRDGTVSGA
T2 sequence (P33261 whole entry): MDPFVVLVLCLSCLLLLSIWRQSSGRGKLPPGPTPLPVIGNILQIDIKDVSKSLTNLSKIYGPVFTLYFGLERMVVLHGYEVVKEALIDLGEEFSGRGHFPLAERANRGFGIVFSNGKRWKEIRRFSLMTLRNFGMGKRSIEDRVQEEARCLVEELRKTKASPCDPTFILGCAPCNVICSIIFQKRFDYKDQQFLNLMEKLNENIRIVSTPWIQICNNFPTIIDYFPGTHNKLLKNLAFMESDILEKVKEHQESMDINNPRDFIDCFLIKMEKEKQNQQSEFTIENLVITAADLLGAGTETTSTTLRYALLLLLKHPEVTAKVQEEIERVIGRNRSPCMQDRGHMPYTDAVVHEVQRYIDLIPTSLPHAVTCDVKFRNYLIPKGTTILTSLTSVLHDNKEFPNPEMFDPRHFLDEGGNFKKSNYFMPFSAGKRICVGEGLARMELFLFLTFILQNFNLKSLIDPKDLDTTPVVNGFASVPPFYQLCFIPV
T5 sequence (P10635 whole entry): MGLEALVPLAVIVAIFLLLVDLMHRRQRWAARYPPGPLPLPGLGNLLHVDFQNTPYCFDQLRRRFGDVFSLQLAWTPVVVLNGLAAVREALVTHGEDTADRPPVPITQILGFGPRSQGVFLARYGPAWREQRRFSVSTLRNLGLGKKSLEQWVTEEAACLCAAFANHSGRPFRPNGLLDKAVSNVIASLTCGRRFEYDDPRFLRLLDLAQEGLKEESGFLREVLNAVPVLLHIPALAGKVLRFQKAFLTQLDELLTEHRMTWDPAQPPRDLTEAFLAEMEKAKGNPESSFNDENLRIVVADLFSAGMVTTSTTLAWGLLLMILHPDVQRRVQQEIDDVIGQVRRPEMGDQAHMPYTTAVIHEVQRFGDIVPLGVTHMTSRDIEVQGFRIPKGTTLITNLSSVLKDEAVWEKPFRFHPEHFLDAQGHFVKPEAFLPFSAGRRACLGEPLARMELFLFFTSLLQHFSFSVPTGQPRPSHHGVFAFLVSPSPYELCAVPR
Sequence of Voltage-gated inwardly rectifying potassium channel KCNH2 (Q12809 whole entry): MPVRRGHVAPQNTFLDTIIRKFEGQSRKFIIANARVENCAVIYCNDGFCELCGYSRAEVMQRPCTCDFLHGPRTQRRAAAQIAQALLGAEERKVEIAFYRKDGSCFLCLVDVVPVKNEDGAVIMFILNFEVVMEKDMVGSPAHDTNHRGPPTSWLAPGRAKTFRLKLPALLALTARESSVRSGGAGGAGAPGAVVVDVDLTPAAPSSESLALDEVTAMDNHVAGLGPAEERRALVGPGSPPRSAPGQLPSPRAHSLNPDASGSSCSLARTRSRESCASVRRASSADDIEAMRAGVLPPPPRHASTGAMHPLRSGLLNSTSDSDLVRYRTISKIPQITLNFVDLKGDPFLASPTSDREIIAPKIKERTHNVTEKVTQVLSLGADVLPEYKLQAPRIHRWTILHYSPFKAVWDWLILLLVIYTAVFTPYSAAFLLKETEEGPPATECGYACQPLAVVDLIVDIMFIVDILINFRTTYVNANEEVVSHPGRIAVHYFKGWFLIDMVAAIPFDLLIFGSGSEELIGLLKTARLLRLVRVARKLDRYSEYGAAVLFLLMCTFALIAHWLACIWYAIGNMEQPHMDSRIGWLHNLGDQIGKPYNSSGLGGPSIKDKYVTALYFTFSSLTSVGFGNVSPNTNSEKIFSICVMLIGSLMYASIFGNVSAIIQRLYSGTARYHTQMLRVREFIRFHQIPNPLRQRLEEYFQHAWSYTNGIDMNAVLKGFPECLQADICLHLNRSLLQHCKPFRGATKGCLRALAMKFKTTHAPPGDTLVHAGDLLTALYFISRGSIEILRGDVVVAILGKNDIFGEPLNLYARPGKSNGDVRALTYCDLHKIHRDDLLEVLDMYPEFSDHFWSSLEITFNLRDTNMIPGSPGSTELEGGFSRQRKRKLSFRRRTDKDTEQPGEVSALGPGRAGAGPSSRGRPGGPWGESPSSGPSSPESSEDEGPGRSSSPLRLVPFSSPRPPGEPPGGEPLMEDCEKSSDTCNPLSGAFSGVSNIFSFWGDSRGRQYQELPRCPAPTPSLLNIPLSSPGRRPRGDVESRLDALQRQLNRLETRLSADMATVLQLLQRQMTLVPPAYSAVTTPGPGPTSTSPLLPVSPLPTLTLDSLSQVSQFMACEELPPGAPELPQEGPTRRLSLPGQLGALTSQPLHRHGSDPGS
Sequence of Tissue-type plasminogen activator (P00750 whole entry): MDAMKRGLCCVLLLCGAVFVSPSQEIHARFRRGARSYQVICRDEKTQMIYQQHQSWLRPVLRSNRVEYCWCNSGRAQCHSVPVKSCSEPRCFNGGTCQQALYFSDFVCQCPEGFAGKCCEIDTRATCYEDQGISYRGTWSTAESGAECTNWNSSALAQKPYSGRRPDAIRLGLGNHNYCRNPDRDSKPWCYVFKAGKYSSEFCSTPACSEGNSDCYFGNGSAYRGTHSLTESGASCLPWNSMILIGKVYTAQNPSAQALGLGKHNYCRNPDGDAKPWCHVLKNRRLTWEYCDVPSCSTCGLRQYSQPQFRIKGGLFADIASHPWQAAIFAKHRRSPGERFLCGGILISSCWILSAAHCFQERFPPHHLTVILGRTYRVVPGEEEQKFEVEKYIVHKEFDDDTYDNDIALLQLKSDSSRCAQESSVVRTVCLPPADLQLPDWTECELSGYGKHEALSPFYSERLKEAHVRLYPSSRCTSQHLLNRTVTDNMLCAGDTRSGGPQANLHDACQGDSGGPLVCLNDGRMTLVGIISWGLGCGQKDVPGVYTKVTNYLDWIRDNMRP
Sequence of Amine oxidase [flavin-containing] A (P21396 whole entry): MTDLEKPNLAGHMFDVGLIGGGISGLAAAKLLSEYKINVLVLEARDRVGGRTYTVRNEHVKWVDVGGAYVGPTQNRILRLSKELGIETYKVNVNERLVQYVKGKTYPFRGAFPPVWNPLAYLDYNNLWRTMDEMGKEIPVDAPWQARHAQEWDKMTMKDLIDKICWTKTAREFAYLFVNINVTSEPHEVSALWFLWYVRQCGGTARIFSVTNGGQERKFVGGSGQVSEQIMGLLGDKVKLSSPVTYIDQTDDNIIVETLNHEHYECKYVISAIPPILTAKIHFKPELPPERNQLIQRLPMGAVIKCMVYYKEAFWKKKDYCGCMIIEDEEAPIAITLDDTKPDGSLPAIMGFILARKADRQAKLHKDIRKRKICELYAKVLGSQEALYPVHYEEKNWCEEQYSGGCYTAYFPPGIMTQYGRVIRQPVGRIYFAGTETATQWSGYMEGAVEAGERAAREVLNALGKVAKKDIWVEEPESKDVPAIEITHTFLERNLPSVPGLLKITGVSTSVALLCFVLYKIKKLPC
Sequence of Cytochrome P450 1A2 (P05177 whole entry): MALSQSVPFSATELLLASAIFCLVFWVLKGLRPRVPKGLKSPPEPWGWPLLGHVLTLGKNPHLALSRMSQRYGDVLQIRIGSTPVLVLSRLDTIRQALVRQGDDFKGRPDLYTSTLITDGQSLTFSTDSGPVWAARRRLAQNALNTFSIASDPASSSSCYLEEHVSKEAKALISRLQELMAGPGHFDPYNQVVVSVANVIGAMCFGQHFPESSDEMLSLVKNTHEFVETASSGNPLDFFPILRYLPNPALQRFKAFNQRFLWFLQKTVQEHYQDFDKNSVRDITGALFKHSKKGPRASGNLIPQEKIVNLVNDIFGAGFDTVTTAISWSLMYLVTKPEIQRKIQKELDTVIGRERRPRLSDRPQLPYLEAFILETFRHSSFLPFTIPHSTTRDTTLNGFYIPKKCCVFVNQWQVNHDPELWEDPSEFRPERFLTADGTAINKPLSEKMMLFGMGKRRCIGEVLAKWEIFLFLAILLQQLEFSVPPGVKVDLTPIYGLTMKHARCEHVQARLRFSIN

Structure (SMILES): Cc1cc2cc(N=C(NC(=O)c3ccc(C(=O)N(C)C)nc3)N[C@H]3CCCCN(CC(=O)N4CCCC4)C3=O)ccc2o1
- Ki [1]: > 7.8 µM
- IC50 [2]: > 40 µM
- Activity [3]: Not Active
- half-life [4]: 8.6 h
- IC50 [5]: > 200 µM
- Cmax [6]: 2100 ng/mL
- Activity [7]: Not Active
- bioavailability [8]: 77%
- bioavailability [9]: 55%
- Tmax [10]: 1.8 h
- Ki [11]: > 16 µM
- Ki [12]: 2.3 µM
- Vd [13]: 3.3 L/kg
- Activity [14]: Not Active
- IC50 [15]: 43 µM and > 40 µM
- Activity [16]: Not Active
- Activity [17]: Not Active
- IC50 [18]: > 200 µM
- Activity [19]: Not Active
- bioavailability [20]: 28%
- Vd [21]: 2.3 L/kg
- Ki [22]: 0.665 µM
- IC50 [23]: > 40 µM
- MRT [24]: 9 h
- IC50 [25]: 51 µM and 40 µM
- Cmax [26]: 2800 ng/mL
- Vd [27]: 0.96 L/kg
- MRT [28]: 4 h
- clearance [29]: 11 mL/min/kg
- Cmax [30]: 2200 ng/mL
- fraction unbound [31]: 0.28
- clearance [32]: 1.9 mL/min/kg
- half-life [33]: 1.6 h
- IC50 [34]: > 40 µM
- IC50 [35]: > 200 µM
- MRT [36]: 2 h
- IC50 [37]: > 200 µM
- IC50 [38]: 39 µM
- clearance [39]: 27 mL/min/kg
- Tmax [40]: 1.3 h
- Ki [41]: > 18 µM
- half-life [42]: 14 h
- Tmax [43]: 0.6 h

From ChEMBL document CHEMBL1156750 (Bioorg Med Chem Lett, 2009)
